Test results published in ChEMBL document CHEMBL1122944, “The histamine H2 receptor agonist impromidine: synthesis and structure-activity considerations” (J Med Chem, 1985).

Tests used:
Histamine H2 receptor [1] = molecular target: T1, Histamine H2 receptor (Cavia porcellus, UniProt P47747); test: Antagonistic activity against H2 receptor in guinea pig.; assay type: functional; settings: read-out: pA2 (converted)
[2] = molecular target: Histamine H2 receptor (Cavia porcellus) (UniProt P47747); test: Agonistic activity against histamine H2 receptor in guinea pig atrium(potency relative to histamine =1); assay type: functional, tissue-based; settings: Cardiac atrium
Chain of Histamine H2 receptor (Cavia porcellus) (P47747 whole entry): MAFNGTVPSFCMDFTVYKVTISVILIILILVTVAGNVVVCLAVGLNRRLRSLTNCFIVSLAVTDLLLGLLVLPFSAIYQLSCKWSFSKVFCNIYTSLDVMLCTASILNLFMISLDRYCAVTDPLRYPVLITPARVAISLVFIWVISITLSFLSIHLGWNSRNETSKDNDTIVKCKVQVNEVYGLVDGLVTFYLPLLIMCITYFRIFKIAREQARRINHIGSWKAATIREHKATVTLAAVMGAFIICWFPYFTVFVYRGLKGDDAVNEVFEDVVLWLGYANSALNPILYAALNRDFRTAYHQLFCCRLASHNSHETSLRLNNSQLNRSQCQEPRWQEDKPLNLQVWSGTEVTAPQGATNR
Procedure, shortened: (§1)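 Isolated guinea pig atrium, muscle under 400-mg tension, propranolol (0.5 μM) present. Agonist tested up to 781 μM (0.1% histamine) by cumulative dose-response curves. Potency relative to histamine taken from concentrations giving 50% of maximal response; selected compounds by 2 + 2 Latin square parallel-line assay against histamine.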

[3] = molecular target: Histamine H2 receptor (Cavia porcellus) (UniProt P47747); test: Percent maximum response against histamine H2 receptor in guinea pig atrium was evaluated; assay type: tissue-based; settings: Cardiac atrium
Procedure, shortened: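 Isolated guinea pig atrium under 400-mg tension with propranolol (0.5 μM). Complete cumulative dose-response curves to histamine and test agonist, up to 781 μM, used to find the maximum response obtainable, expressed relative to histamine.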

[4] = molecular target: Histamine H2 receptor (Cavia porcellus) (UniProt P47747); test: Agonistic activity against histamine H2 receptor in guinea pig atrium (potency relative to histamine =1); assay type: functional, tissue-based; settings: Cardiac atrium; procedure, shortened: as §1
Histamine H2 receptor [5] = molecular target: T1, Histamine H2 receptor; test: Antagonistic activity against H2 receptor in guinea pig was evaluated; assay type: functional; settings: read-out: pA2 (converted)
Procedure, shortened: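 Guinea pig atrium under 400-mg tension with propranolol (0.5 μM). Histamine concentrations giving half-maximal response measured with and without several antagonist concentrations (B). K_B = B/(x − 1), x being the concentration ratio; pA2 = −log K_B.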

[6] = molecular target: Histamine H2 receptor (Cavia porcellus) (UniProt P47747); settings: Cardiac atrium

T1 sequence (P47747 whole entry): as above

SMILES | Kb (Histamine H2 receptor [1]) | Max response [3] | Potency [4] | also measured
C/N=C(\N)NCCc1c[nH]cn1 | > 501 µM | 62% |  | Potency [2]: 0.01
C/N=C(\N)NCCSCc1[nH]cnc1C | 16.2 µM |  |  | 
N=C(NCCCc1c[nH]cn1)NCCCc1nccs1 |  | 87% | 26.6 | 
Cc1[nH]cnc1CSCC/N=C(\N)SCCCc1c[nH]cn1 | 3.31 µM |  |  | 
C/N=C(\N)NCCSCc1c[nH]cn1 | 41.7 µM |  |  | 
C/N=C(\N)NCCCc1c[nH]cn1 | 12.6 µM | 62% | 0.2 | 
CC1=NN(c2ccc([N+](=O)[O-])cc2)C(=O)C1[N+](=O)[O-].Cc1[nH]cnc1CSCC/N=C(\N)NCCc1c[nH]cn1 |  | 100% | 1.93 | 
N=C(NCCCCc1c[nH]cn1)NCCCc1c[nH]cn1 |  | 85.5% | 12.3 | 
Cc1[nH]cnc1CSCCNC(=N)NCCSCc1nc[nH]c1C | 0.214 µM |  |  | 
CC1=NN(c2ccc([N+](=O)[O-])cc2)C(=O)C1[N+](=O)[O-].Cc1[nH]cnc1CSCC/N=C(\N)NCCCc1cn(C)cn1 | 1.58 µM | 11% | 0.007 | 
CSC(=N)NCCCc1c[nH]cn1 | 25.1 µM | 23% | 0.1 | 
C/N=C(\N)NCCCc1nccs1 | 63.1 µM |  |  | 
C/[S+]=C(/NCCCc1c[nH]cn1)NCCSCc1[nH]cnc1C |  |  |  | Kb (Histamine H2 receptor [5]): 17.8 µM; Potency [6]: 0.01
N=C(NCCCc1c[nH]cn1)NCCSCc1c[nH]cn1 |  | 95% | 5.38 | 
Cc1[nH]cnc1CSCCNC(=N)NCCCc1c[nH]cn1 |  | 98.7% | 48.1 | 
CC1=NN(c2ccc([N+](=O)[O-])cc2)C(=O)C1[N+](=O)[O-].CN/C(=N\CCCc1c[nH]cn1)NCCSCc1[nH]cnc1C |  | 91% |  | Potency [2]: 0.062
Cc1[nH]cnc1CSCC/N=C(\NC#N)NCCCc1c[nH]cn1 | 0.575 µM |  |  | 
Cc1[nH]cnc1CSCC/N=C(\N)NCCCCc1c[nH]cn1 | 1.15 µM | 20% | 0.83 | 
C/N=C(\N)NCCCCc1c[nH]cn1 | 100 µM | 46% | 0.074 | 
CC1=NN(c2ccc([N+](=O)[O-])cc2)C(=O)C1[N+](=O)[O-].N=C(NCCCc1c[nH]cn1)NCCCc1c[nH]cn1 |  | 100% | 4.83 | 
N=C(NCCCc1c[nH]cn1)NCCSCc1nccs1 |  | 91% | 24.4 | 
Cc1nc[nH]c1CSCCNC(=S)NCCCc1cnc[nH]1 | 1.2 µM |  |  | 
CSC(=N)NCCSCc1[nH]cnc1C | 6.92 µM |  |  | 
Cc1nc[nH]c1CSCCNC(=O)NCCCc1cnc[nH]1 | 6.31 µM |  |  | 
